How the values were obtained:
Conditions in all cases: in vivo
Homo sapiens [1] = test: Drug level in human plasma at 100 mg, po administered as single dose measured after 24 hrs by liquid scintillation counting; format: ADME, organism-based; parameters: dosed compound name [14C]lixivaptan
Outline: (§1)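 Healthy male volunteers fasted ≥10 h, given single oral 100 mg (200 µCi) [14C]drug as two 50-mg capsules with 250 ml water. Plasma (from ~50 ml blood) at 0.5, 2, 4, 8, 12, 24, 36 h, profiled per subject. Acetonitrile extraction, C18 radio-HPLC with 0.2% formic acid acetonitrile/water gradient, on-line radioactivity detection as % plasma radioactivity; ng-equiv/ml from % × total radioactivity.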

[2] = Drug recovery in feces of male Sprague-Dawley rat at 10 mg/kg, po administered as single dose via gavage measured after 168 hrs by liquid scintillation counting; format: ADME, organism-based; parameters: dose 10 mg/kg, dosed compound name [14C]lixivaptan, route oral
Outline: (§2)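 Intact SD rats (3/gender) dosed by gavage with [14C]drug 10 mg/kg (10 ml/kg, pluronic F68/water), housed in metabolism cages; urine and feces at 0-8, 8-24 h, then every 24 h to 7 days. Urine counted by LSC; feces homogenized 20% w/w in water, combusted, trapped CO2 counted; cage wash/debris included; % of dose.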

Homo sapiens [3] = test: AUC(0 to t) as total radioactivity in human plasma at 100 mg, po administered as single dose by LC-MS/MS analysis; format: ADME, organism-based; parameters: dosed compound name [14C]lixivaptan
Outline: (§3)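 Fasted healthy males took one oral 100 mg (200 µCi) [14C]lixivaptan dose. Plasma was drawn from predose to 144 h. Total radioactivity was measured by LSC and converted to ng-equiv/ml via the dose specific activity; lixivaptan by validated LC-MS/MS. Noncompartmental analysis: Cmax observed; kel by log-linear regression; AUC0-t by linear trapezoid; extrapolation as Cest/kel.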

Rattus norvegicus [4] = test: AUC(0 to t) as total radioactivity in male Sprague-Dawley rat plasma at 10 mg/kg, po administered as single dose via gavage by LC-MS/MS analysis; format: ADME, organism-based; parameters: dose 10 mg/kg, dosed compound name [14C]lixivaptan, route oral
Outline: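 Jugular-cannulated Sprague-Dawley rats (5/gender) were fasted 18 h and gavaged once with 10 mg/kg [14C]lixivaptan suspended in water/pluronic F68. K2EDTA blood was taken at 0.25–168 h, with donor blood replaced from 1 h on. Total radioactivity was read by LSC (ng-equiv/ml) and parent by validated LC-MS/MS. Noncompartmental Cmax, log-linear kel and trapezoidal AUC followed.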

Rattus norvegicus [5] = test: Total drug recovery in bile duct-cannulated female Sprague-Dawley rat at 10 mg/kg, po administered as single dose via gavage measured 0 to 48 hrs by liquid scintillation counting; format: ADME, organism-based; parameters: dose 10 mg/kg, dosed compound name [14C]lixivaptan, route oral
Canis familiaris [6] = test: Total Drug recovery in male beagle dog at 10 mg/kg, po administered as single dose via gavage measured after 168 hrs by liquid scintillation counting; format: ADME, organism-based, Canis lupus familiaris; parameters: dose 10 mg/kg, dosed compound name [14C]lixivaptan, route oral
Outline: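 Four male dogs, fasted 18 h, given [14C]drug by gavage as a 5.0 mg/ml suspension in pluronic F68/deionized water (2 ml/kg, 1.04 μCi/mg), followed by a 10 ml water rinse. Urine and feces collected frozen over dry ice at 0-8, 8-24 h, then every 24 h for 7 days. Feces combusted before LSC; total includes cage wash/debris.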

Canis familiaris [7] = test: Drug level in beagle dog plasma at 10 mg/kg, po administered as single dose measured after 2 hrs by liquid scintillation counting; format: ADME, organism-based, Canis lupus familiaris; parameters: dose 10 mg/kg, dosed compound name [14C]lixivaptan, route oral
Outline: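 Four male beagles fasted 18 h were gavaged once with [14C]lixivaptan at 10 mg/kg (2 ml/kg). The 5.0 mg/ml suspension was in deionized water with pluronic F68 (1.04 µCi/mg). Jugular K2EDTA plasma was taken at 2, 8 and 24 h and extracted twice with 2 volumes of acetonitrile. Profiling used C18 radio-HPLC (ammonium formate/acetonitrile gradient) with on-line flow scintillation detection. Each peak is reported as percent of plasma radioactivity.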

Rattus norvegicus [8] = test: Tmax as total radioactivity in female Sprague-Dawley rat plasma at 10 mg/kg, po administered as single dose via gavage by LC-MS/MS analysis; format: ADME, organism-based; parameters: dose 10 mg/kg, dosed compound name [14C]lixivaptan, route oral
Outline: (§4)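 Jugular-vein cannulated SD rats (5/gender) given gavage [14C]drug 10 mg/kg in pluronic F68/water; K2EDTA blood 0.25-168 h with donor blood replacement. Parent by validated LC-MS/MS, radioactivity by LSC; Tmax observed; t1/2 = 0.693/kel by terminal log-linear regression.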

Rattus norvegicus [9] = test: Drug level in male Sprague-Dawley rat plasma at 10 mg/kg, po administered as single dose via gavage measured after 1 hr by liquid scintillation counting; format: ADME, organism-based; parameters: dose 10 mg/kg, dosed compound name [14C]lixivaptan, route oral
Outline: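 Single oral gavage of [14C]drug (10 mg/kg, 10 ml/kg) as suspension in deionized water with pluronic F68, ~29.8 µCi/mg; SD rats fasted 18 h, fed 4 h post-dose. Blood by cardiac puncture under isoflurane, 3 rats/time/gender, into K2EDTA at 1, 8, 24 h; plasma extracted twice with 2 vol acetonitrile, radio-HPLC on C18 with flow radioactivity detection, expressed as % plasma radioactivity.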

Homo sapiens [10] = test: AUC(0 to infinity) as total radioactivity in human plasma at 100 mg, po administered as single dose by LC-MS/MS analysis; format: ADME, organism-based; parameters: dose 100 mg, route oral, dosed compound name [14C]lixivaptan, time infinity; outline: as §3
[11] = Drug recovery in urine of male beagle dog at 10 mg/kg, po administered as single dose via gavage measured after 168 hrs by liquid scintillation counting; format: ADME, organism-based, Canis lupus familiaris; parameters: dose 10 mg/kg, dosed compound name [14C]lixivaptan, route oral
Outline: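 Four male beagles got 10 mg/kg (2 ml/kg) [14C]drug suspension (5.0 mg/ml, pluronic F68/water, 1.04 µCi/mg) by gavage. Urine and feces collected over dry ice at 0-8, 8-24 h, then every 24 h to 7 days; urine by LSC, fecal homogenates combusted then LSC; cage wash/debris included; % of dose.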

Homo sapiens [12] = test: Drug level in human plasma at 100 mg, po administered as single dose measured after 0.5 hrs by liquid scintillation counting; format: ADME, organism-based; parameters: dosed compound name [14C]lixivaptan; outline: as §1
Rattus norvegicus [13] = test: AUC (0 to 24 hrs) in female Sprague-Dawley rat at 10 mg/kg, po administered as single dose via gavage; format: ADME, organism-based, Plasma; parameters: time < 24 hr, dose 10 mg/kg, dosed compound name [14C]lixivaptan, route oral
Outline: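 Sprague-Dawley rats (9/gender) were fasted 18 h and gavaged once with [14C]lixivaptan at 10 mg/kg (10 ml/kg), about 29.8 µCi/mg, suspended in deionized water with pluronic F68. Plasma came by cardiac puncture under isoflurane at 1, 8 and 24 h (3/gender/time) and was extracted twice with 2 volumes of acetonitrile. C18 radio-HPLC with a flow scintillation detector gave percent of plasma radioactivity per peak.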

[14] = Drug recovery in feces of human at […], po administered as single dose measured after 168 hrs by liquid scintillation counting; format: ADME, organism-based; parameters: dosed compound name [14C]lixivaptan, route oral
Outline: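 Healthy male volunteers given single oral 100 mg (200 µCi) [14C]drug capsules after ≥10 h fast. Urine at 0-4, 4-8, 8-12, 12-24 h then 24-h intervals; feces as passed, to 168 h. Urine LSC; feces homogenized in water, combusted, LSC; % of dose.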

Rattus norvegicus [15] = test: Total Drug recovery in female Sprague-Dawley rat at 10 mg/kg, po administered as single dose via gavage measured after 168 hrs by liquid scintillation counting; format: ADME, organism-based; parameters: dose 10 mg/kg, dosed compound name [14C]lixivaptan, route oral; outline: as §2
Rattus norvegicus [16] = test: Tmax as total radioactivity in male Sprague-Dawley rat plasma at 10 mg/kg, po administered as single dose via gavage by LC-MS/MS analysis; format: ADME, organism-based; parameters: dose 10 mg/kg, dosed compound name [14C]lixivaptan, route oral; outline: as §4

SMILES: Cc1ccc(F)cc1[14C](=O)Nc1ccc(C(=O)N2Cc3cccn3Cc3ccccc32)c(Cl)c1
- Compound recovery (Homo sapiens [1]): 5.5%
- Radiolabel recovery [2]: 91%
- AUCt (Homo sapiens [3]): 24700 ng.Eq.hr/ml
- AUCt (Rattus norvegicus [4]): 65700 ng.Eq.hr/ml
- Radiolabel recovery (Rattus norvegicus [5]): 70.5%
- Radiolabel recovery (Canis familiaris [6]): 95.9%
- Compound recovery (Canis familiaris [7]): 21.2%
- Tmax (Rattus norvegicus [8]): 1.4 h
- Compound recovery (Rattus norvegicus [9]): 4.1%
- AUC (Homo sapiens [10]): 26200 ng.Eq.hr/ml
- Radiolabel recovery [11]: 7.95%
- Compound recovery (Homo sapiens [12]): 43.5%
- AUC (Rattus norvegicus [13]): 5580 ng.Eq.hr/ml
- Radiolabel recovery [14]: 63.7%
- Radiolabel recovery (Rattus norvegicus [15]): 103%
- Tmax (Rattus norvegicus [16]): 3.2 h
